Source: ChEMBL document CHEMBL1773058, “Synthesis of 4β-carbamoyl epipodophyllotoxins as potential antitumour agents” (2011)
Active and inactive are the calls of the source. The calls are words filed in the database; no cut-off is given here.

Columns and labels:
ZR-75-1 = assay: Growth inhibition of human ZR-75-1 cells after 48 hrs by sulforhodamine B assay; type: functional; settings: ZR-75-1, 48 h
Summary of the method: (§1)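 Cells grown in RPMI-1640 (2 mM glutamine, pH 7.4, 10% FCS, penicillin/streptomycin) at 37 °C, 5% CO2. Subconfluent cells trypsinised, used at >97% viability (trypan blue), plated and grown 24 h, then exposed to test materials 48 h in triplicate. Fixed with TCA at 4 °C for 1 h, stained 30 min with 0.4% SRB in 1% acetic acid, dye solubilised in 10 mM Tris pH 10.4, OD read at 540 nm. GI50 reported.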

MCF7 = assay: Growth inhibition of human MCF7 cells after 48 hrs by sulforhodamine B assay; type: functional; settings: MCF7, 48 h; summary of the method: as §1
KB = assay: Growth inhibition of human KB cells after 48 hrs by sulforhodamine B assay; type: functional; summary of the method: as §1
[1] = Growth inhibition of human Gurav cells after 48 hrs by sulforhodamine B assay; type: functional; summary of the method: as §1
[2] = Growth inhibition of human DWD cells after 48 hrs by sulforhodamine B assay; type: functional; summary of the method: as §1
COLO 205 = assay: Growth inhibition of human COLO205 cells after 48 hrs by sulforhodamine B assay; type: functional; settings: COLO 205, 48 h; summary of the method: as §1
A549 = assay: Growth inhibition of human A549 cells after 48 hrs by sulforhodamine B assay; type: functional; settings: A549, 48 h; summary of the method: as §1
HOP-62 = assay: Growth inhibition of human HOP62 cells after 48 hrs by sulforhodamine B assay; type: functional; settings: HOP-62, 48 h; summary of the method: as §1
PC-3 = assay: Growth inhibition of human PC3 cells after 48 hrs by sulforhodamine B assay; type: functional; settings: PC-3, 48 h; summary of the method: as §1
SiHa = assay: Growth inhibition of human SiHa cells after 48 hrs by sulforhodamine B assay; type: functional; summary of the method: as §1
A2780 = assay: Growth inhibition of human A2780 cells after 48 hrs by sulforhodamine B assay; type: functional; settings: A2780, 48 h; summary of the method: as §1
[3] = target: DNA topoisomerase 2-alpha (Homo sapiens) (UniProt P11388); assay: Inhibition of topoisomerase 2 assessed as inhibition of relaxation of supercoiled pBR322 plasmid DNA at 10 uM to 1 mM by ethidium bromide staining
Sequence of DNA topoisomerase 2-alpha (Homo sapiens) (P11388 whole entry): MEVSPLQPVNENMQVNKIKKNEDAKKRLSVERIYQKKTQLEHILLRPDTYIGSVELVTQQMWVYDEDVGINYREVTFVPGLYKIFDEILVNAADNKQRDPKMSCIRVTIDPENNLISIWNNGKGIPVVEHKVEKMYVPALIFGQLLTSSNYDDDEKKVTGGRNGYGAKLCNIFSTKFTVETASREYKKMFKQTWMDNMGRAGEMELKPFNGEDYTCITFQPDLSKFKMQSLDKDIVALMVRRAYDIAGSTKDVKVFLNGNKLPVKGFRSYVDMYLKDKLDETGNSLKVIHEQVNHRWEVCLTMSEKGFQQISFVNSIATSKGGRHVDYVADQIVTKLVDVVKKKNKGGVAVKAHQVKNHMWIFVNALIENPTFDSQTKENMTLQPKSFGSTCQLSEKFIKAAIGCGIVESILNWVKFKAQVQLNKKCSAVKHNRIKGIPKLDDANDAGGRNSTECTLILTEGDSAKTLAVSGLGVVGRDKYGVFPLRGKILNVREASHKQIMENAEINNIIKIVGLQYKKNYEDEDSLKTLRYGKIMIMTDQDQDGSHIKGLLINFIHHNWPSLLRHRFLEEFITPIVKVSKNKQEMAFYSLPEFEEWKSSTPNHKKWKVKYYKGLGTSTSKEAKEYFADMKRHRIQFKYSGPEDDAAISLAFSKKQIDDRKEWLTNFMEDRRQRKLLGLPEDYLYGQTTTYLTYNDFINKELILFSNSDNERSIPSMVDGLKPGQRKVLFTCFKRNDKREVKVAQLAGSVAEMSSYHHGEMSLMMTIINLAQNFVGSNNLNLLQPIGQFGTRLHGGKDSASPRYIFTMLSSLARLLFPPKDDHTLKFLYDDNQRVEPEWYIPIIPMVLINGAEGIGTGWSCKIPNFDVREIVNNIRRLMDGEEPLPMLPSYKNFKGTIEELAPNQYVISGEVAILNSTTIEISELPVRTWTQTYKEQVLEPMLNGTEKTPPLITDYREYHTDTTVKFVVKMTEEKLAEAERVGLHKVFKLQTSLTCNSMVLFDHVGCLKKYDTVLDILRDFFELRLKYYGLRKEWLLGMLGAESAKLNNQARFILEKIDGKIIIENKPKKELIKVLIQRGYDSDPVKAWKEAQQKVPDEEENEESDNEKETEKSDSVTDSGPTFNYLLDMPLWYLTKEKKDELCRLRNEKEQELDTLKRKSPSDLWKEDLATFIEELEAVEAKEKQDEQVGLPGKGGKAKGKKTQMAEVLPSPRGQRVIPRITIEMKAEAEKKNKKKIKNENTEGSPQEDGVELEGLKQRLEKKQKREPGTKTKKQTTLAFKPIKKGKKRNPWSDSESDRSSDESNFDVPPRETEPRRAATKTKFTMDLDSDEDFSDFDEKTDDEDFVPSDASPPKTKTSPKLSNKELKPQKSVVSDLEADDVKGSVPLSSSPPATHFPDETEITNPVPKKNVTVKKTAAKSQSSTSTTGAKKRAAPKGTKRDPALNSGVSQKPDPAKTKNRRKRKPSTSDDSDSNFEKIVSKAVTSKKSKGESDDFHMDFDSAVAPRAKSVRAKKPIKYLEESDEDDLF
Summary of the method: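 Topo II relaxation reaction stopped with 10% SDS, then proteinase K treatment and extraction with chloroform/isoamyl alcohol (24:1). Products resolved on 1% agarose gel in TAE (40 mM Tris-acetate pH 8.0, 1 mM EDTA) and stained with 0.5 µg/ml ethidium bromide.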

SMILES	GI50 (ZR-75-1) [nM]	GI50 (MCF7) [nM]	GI50 (KB) [nM]	GI50 [1] [nM]	GI50 [2] [nM]	GI50 (COLO 205) [nM]	GI50 (A549) [nM]	GI50 (HOP-62) [nM]	GI50 (PC-3) [nM]	GI50 (SiHa) [nM]	GI50 (A2780) [nM]	inhibition [3]
COc1cc([C@@H]2c3cc4c(cc3[C@@H](OC(=O)NC(C)C)[C@H]3COC(=O)[C@H]23)OCO4)cc(OC)c1OC	150	190	180	160	< 100	2700	< 100	2100	190	190	140	–
O=c1[nH]cc(F)c(=O)[nH]1 [FLUOROURACIL]	2300	2800	5200	3100	6100	2800	2400	4100	12000	6300	3500	–
C#CCNC(=O)O[C@@H]1c2cc3c(cc2[C@@H](c2cc(OC)c(OC)c(OC)c2)[C@H]2C(=O)OC[C@@H]21)OCO3	140	190	170	140	< 100	2700	< 100	140	160	1900	160	–
COc1cc([C@@H]2c3cc4c(cc3[C@@H](OC(=O)N(C)C)[C@H]3COC(=O)[C@H]23)OCO4)cc(OC)c1OC	120	160	180	170	< 100	2100	< 100	130	150	2100	180	–
CCCNC(=O)O[C@@H]1c2cc3c(cc2[C@@H](c2cc(OC)c(OC)c(OC)c2)[C@H]2C(=O)OC[C@@H]21)OCO3	190	2000	2100	170	2000	2700	< 100	160	170	1200	190	–
COc1cc([C@@H]2c3cc4c(cc3[C@@H](OC(=O)NCCc3c[nH]c5ccccc35)[C@H]3COC(=O)[C@H]23)OCO4)cc(OC)c1OC	130	160	180	120	< 100	120	< 100	2100	160	1800	110	Active
COc1cc([C@@H]2c3cc4c(cc3[C@@H](OC(=O)N3CCOCC3)[C@H]3COC(=O)[C@H]23)OCO4)cc(OC)c1OC	140	160	120	140	< 100	2700	< 100	130	160	1400	130	Active
COc1cc([C@@H]2c3cc4c(cc3[C@@H](OC(=O)NCc3ccc(C(F)(F)F)cc3)[C@H]3COC(=O)[C@H]23)OCO4)cc(OC)c1OC	160	180	180	190	2000	150	< 100	2300	2100	2000	180	–
COc1cc([C@@H]2c3cc4c(cc3[C@@H](OC(=O)NCC3CC3)[C@H]3COC(=O)[C@H]23)OCO4)cc(OC)c1OC	190	2300	2400	180	2000	2500	< 100	2500	2300	2300	2000	–
COc1cc([C@@H]2c3cc4c(cc3[C@@H](O[C@@H]3O[C@@H]5CO[C@@H](C)O[C@H]5[C@H](O)[C@H]3O)[C@H]3COC(=O)[C@H]23)OCO4)cc(OC)c1O [ETOPOSIDE]	200	2100	300	500	600	130	3080	800	2600	3100	1300	–
COCCNC(=O)O[C@@H]1c2cc3c(cc2[C@@H](c2cc(OC)c(OC)c(OC)c2)[C@H]2C(=O)OC[C@@H]21)OCO3	< 100	150	150	140	< 100	2200	< 100	120	160	2400	150	–
COc1cc([C@@H]2c3cc4c(cc3[C@@H](OC(=O)NCCN(C)C)[C@H]3COC(=O)[C@H]23)OCO4)cc(OC)c1OC	< 100	110	160	150	< 100	2100	< 100	120	150	2100	120	–
